Data reported in ChEMBL document CHEMBL1154704, “Synthesis, anti-HCV, antioxidant, and peroxynitrite inhibitory activity of fused benzosuberone derivatives” (Eur J Med Chem, 2010).
Values after ≈ are worked out from the molar mass of the structure shown.

Columns and labels:
[1] = Inhibition of peroxynitrite-induced 3-nitrotyrosin formation by HPLC; format: functional
Summary of the method: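 Equimolar tyrosine and peroxynitrite with compound at increasing concentrations in 100 mM phosphate buffer pH 7.4, 37 °C for 15 min. Peroxynitrite stock quantified at 302 nm (ε 1670 cm⁻¹ M⁻¹), held on ice ≤30 min after thawing. 3-Nitrotyrosine measured by HPLC; control peroxynitrite plus tyrosine; mean ± SD of 3 independent experiments.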

Hepatitis C virus = experiment: Antiviral activity HCV in replicon cells assessed as inhibition of NS3-4A protease activity by RT-PCR; format: functional, Hepacivirus hominis
Summary of the method: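 Replicon cells seeded at 1×10⁴/well; next day incubated at 37 °C with serially diluted agents in DMEM + 2% FBS + 0.5% DMSO for the indicated period. Total RNA extracted, HCV RNA copy number by quantitative RT-PCR; five replicates per point; ribavirin control. Cytotoxicity by MTS viability in same settings; Huh-7 1×10⁴ or HepG2 4×10⁴ cells/well.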

[2] = system: Radical scavenging activity; experiment: Antioxidant activity assessed as DPPH radical scavenging activity by microplate reader assay; format: functional; parameters: concentration or dose not given beside the values
Summary of the method: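 Compounds or ascorbic acid standard added to DPPH radical in methanol, ratio 1:9; incubated dark 37 °C 30 min; absorbance decrease read at 515 nm on plate reader. Blank of DMSO plus DPPH; solvent control taken as 0% scavenging. Triplicate; reported as % decrease in DPPH absorbance, mean ± SD.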

SMILES | IC50 [1] [µM] | MIC (Hepatitis C virus) [µg/mL] | Activity [2] [%]
N#Cc1cc2c([nH]c1=O)-c1ccccc1CCC2 | 291 | 4.45 (≈ 18.8 µM) | 27.4
CCOC(=O)c1cc2c(nc1C)-c1ccccc1CCC2 | 329 | 3.58 (≈ 12.7 µM) | 54.4
Cc1c(C)c2c(c(C)c1O)CCC(C)(C(=O)O)O2 (configuration not stated) [TROLOX] | 58.4 | – | –
c1ccc2c(c1)CCCc1cnc3nc4ccccc4n3c1-2 | 342 | 6 (≈ 21 µM) | 28.2
CN(C)/C=C1\CCCc2ccccc2C1=O | 146 | – | 57.9
O=C1O[C@H]([C@@H](O)CO)C(O)=C1O | – | – | 79
CC(=O)c1cc2c(nc1C)-c1ccccc1CCC2 | 158 | 7.09 (≈ 28.2 µM) | 37.2
c1ccc2c(c1)CCCc1cnoc1-2 | 149 | 7.66 (≈ 41.4 µM) | 44.1
NC(=O)c1ncn([C@@H]2O[C@H](CO)[C@@H](O)[C@H]2O)n1 [RIBAVIRIN] | – | 16.1 (≈ 66.1 µM) | –
c1ccc2c(c1)CCCc1cnc3ncnn3c1-2 | 315 | 2.21 (≈ 9.35 µM) | 27.7
O=c1cc(-c2ccccc2)nc2n(-c3ccccc3)nc(-c3ccc4c(n3)-c3ccccc3CCC4)n12 | 349 | 1.15 (≈ 2.39 µM) | 40
c1ccc2c(c1)CCCc1ccc(-c3ccc4ccccc4c3)nc1-2 | 170 | 5.98 (≈ 18.6 µM) | 54.2
c1ccc2c(c1)CCCc1c[nH]nc1-2 | 277 | 6.22 (≈ 33.8 µM) | 45.4
